Measured values reported in ChEMBL document CHEMBL4020716, “The synthesis and evaluation of new butadiene derivatives as tubulin polymerization inhibitors” (Bioorg Med Chem, 2017).
Blank lines part the entries; values can stand above or below the molecule they belong to. Active and inactive are the calls of the source. No cut-off for these calls is given here.

Legend:
[1] = tested on: HeLa; assay: Antiproliferative activity against human HeLa cells after 48 hrs by MTT assay; format: functional, cell-based
Method in brief: (§1)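 Cells in logarithmic growth were seeded at 5 × 10^3 cells/well and left for 24 h, then exposed to a range of compound concentrations for 48 h. MTT (5 mg/mL) was added for 4 h, the formazan was dissolved in DMSO and absorbance read at 570 nm. IC50 is the concentration giving 50% growth inhibition, from at least three independent experiments, mean ± SD. Culture: DMEM, 10% heat-inactivated FBS, penicillin/streptomycin, 37 °C, 5% CO2.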

[2] = tested on: PC-3; assay: Antiproliferative activity against human PC3 cells after 48 hrs by MTT assay; format: functional, cell-based; details: PC-3, 48 h; method in brief: as §1
[3] = tested on: MCF7; assay: Antiproliferative activity against human MCF7 cells after 48 hrs by MTT assay; format: functional, cell-based; details: MCF7, 48 h; method in brief: as §1
[4] = tested on: A549; assay: Antiproliferative activity against human A549 cells after 48 hrs by MTT assay; format: functional, cell-based; details: A549, 48 h; method in brief: as §1
[5] = tested on: A2780; assay: Antiproliferative activity against human A2780 cells after 48 hrs by MTT assay; format: functional, cell-based; details: A2780, 48 h; method in brief: as §1
[6] = tested on: HeLa; assay: Induction of apoptosis in human HeLa cells assessed as early apoptotic cells at 50 nM after 24 hrs by Annexin-V/FITC/propidium iodide staining-based flow cytometry method (reference value: 0.59%); format: functional
[7] = tested on: HeLa; assay: Induction of apoptosis in human HeLa cells assessed as late apoptotic cells at 100 nM after 24 hrs by Annexin-V/FITC/propidium iodide staining-based flow cytometry method (reference value: 0.26%); format: functional
[8] = tested on: HeLa; assay: Induction of apoptosis in human HeLa cells after 24 hrs by Annexin-V/FITC/propidium iodide staining-based flow cytometry method; format: functional, cell-based
[9] = tested on: HeLa; assay: Cell cycle arrest in human HeLa cells assessed as accumulation at G2/M phase at 50 nM after 24 hrs by propidium iodide staining-based flow cytometry method (reference value: 19.0%); format: functional
[10] = tested on: HeLa; assay: Induction of apoptosis in human HeLa cells assessed as early apoptotic cells at 25 nM after 24 hrs by Annexin-V/FITC/propidium iodide staining-based flow cytometry method (reference value: 0.59%); format: functional
[11] = tested on: HeLa; assay: Induction of morphological changes in human HeLa cells assessed as membrane blebbing at 25 to 100 nM after 24 hrs by Hoechst 33342 staining-based laser scanning confocal microscopic method; format: functional, cell-based
[12] = tested on: HeLa; assay: Induction of morphological changes in human HeLa cells assessed as chromatin condensation at 25 to 100 nM after 24 hrs by Hoechst 33342 staining-based laser scanning confocal microscopic method; format: functional, cell-based
[13] = tested on: HeLa; assay: Induction of apoptosis in human HeLa cells assessed as necrotic cells at 100 nM after 24 hrs by Annexin-V/FITC/propidium iodide staining-based flow cytometry method (reference value: 0.04%); format: functional
[14] = tested on: HeLa; assay: Cell cycle arrest in human HeLa cells assessed as accumulation at G2/M phase at 25 nM after 24 hrs by propidium iodide staining-based flow cytometry method (reference value: 19.0%); format: functional
[15] = tested on: HeLa; assay: Induction of apoptosis in human HeLa cells assessed as live cells at 25 nM after 24 hrs by Annexin-V/FITC/propidium iodide staining-based flow cytometry method (reference value: 99.1%); format: functional
[16] = tested on: HeLa; assay: Induction of apoptosis in human HeLa cells assessed as late apoptotic cells at 25 nM after 24 hrs by Annexin-V/FITC/propidium iodide staining-based flow cytometry method (reference value: 0.26%); format: functional
[17] = tested on: HeLa; assay: Induction of apoptosis in human HeLa cells assessed as live cells at 100 nM after 24 hrs by Annexin-V/FITC/propidium iodide staining-based flow cytometry method (reference value: 99.1%); format: functional
[18] = tested on: HeLa; assay: Induction of apoptosis in human HeLa cells assessed as late apoptotic cells at 50 nM after 24 hrs by Annexin-V/FITC/propidium iodide staining-based flow cytometry method (reference value: 0.26%); format: functional
[19] = tested on: HeLa; assay: Cell cycle arrest in human HeLa cells assessed as accumulation at G2/M phase at 100 nM after 24 hrs by propidium iodide staining-based flow cytometry method (reference value: 19.0%); format: functional
[20] = tested on: HeLa; assay: Induction of apoptosis in human HeLa cells assessed as early apoptotic cells at 100 nM after 24 hrs by Annexin-V/FITC/propidium iodide staining-based flow cytometry method (reference value: 0.59%); format: functional
[21] = tested on: HeLa; assay: Induction of apoptosis in human HeLa cells assessed as necrotic cells at 25 nM after 24 hrs by Annexin-V/FITC/propidium iodide staining-based flow cytometry method (reference value: 0.04%); format: functional
[22] = tested on: HeLa; assay: Induction of morphological changes in human HeLa cells assessed as microtubule shrinking at 25 to 100 nM after 24 hrs by Hoechst 33342 staining-based laser scanning confocal microscopic method; format: functional, cell-based
[23] = tested on: HeLa; assay: Induction of apoptosis in human HeLa cells assessed as necrotic cells at 50 nM after 24 hrs by Annexin-V/FITC/propidium iodide staining-based flow cytometry method (reference value: 0.04%); format: functional
[24] = tested on: HeLa; assay: Induction of apoptosis in human HeLa cells assessed as live cells at 50 nM after 24 hrs by Annexin-V/FITC/propidium iodide staining-based flow cytometry method (reference value: 99.1%); format: functional
[25] = tested on: HeLa; assay: Cell cycle arrest in human HeLa cells assessed as accumulation at G2/M phase after 24 hrs by propidium iodide staining-based flow cytometry method; format: functional
[26] = Inhibition of porcine brain tubulin polymerization preincubated for 1 min followed by addition of tubulin measured every 60 s for 90 min by DAPI staining-based fluorescence assay; design: species or system Sus scrofa

Compound: CCC=C(/C=C/c1ccc(OC)c(N)c1)c1cc(OC)c(OC)c(OC)c1
- IC50 [1]: 314 nM
- IC50 [2]: 285 nM
- IC50 [3]: 486 nM
- IC50 [4]: 398 nM
- IC50 [5]: 248 nM

Compound: C=C(/C=C/c1ccc(OC)c(O)c1)c1cc(OC)c(OC)c(OC)c1
- IC50 [1]: 320 nM
- IC50 [2]: 423 nM
- IC50 [3]: 569 nM
- IC50 [4]: 286 nM
- IC50 [5]: 457 nM

Compound: COc1ccc(/C=C(\C)C(=O)c2cc(OC)c(OC)c(OC)c2)cc1O
- IC50 [1]: 5 nM
- IC50 [2]: 9 nM
- IC50 [3]: 5 nM
- IC50 [4]: 4 nM
- IC50 [5]: 3 nM

Compound: CO/C=C(\C=C\c1ccc(OC)c(O)c1)c1cc(OC)c(OC)c(OC)c1
- IC50 [1]: 5630 nM
- IC50 [2]: 5320 nM
- IC50 [3]: 3260 nM
- IC50 [4]: 1600 nM
- IC50 [5]: 2220 nM

Compound: C=C(/C(C)=C/c1ccc(OC)c(F)c1)c1cc(OC)c(OC)c(OC)c1
- IC50 [1]: 483 nM
- IC50 [2]: 354 nM
- IC50 [3]: 412 nM
- IC50 [4]: 219 nM
- IC50 [5]: 561 nM

Compound: CC=C(/C=C/c1ccc(OC)c(N)c1)c1cc(OC)c(OC)c(OC)c1
- IC50 [1]: 217 nM
- IC50 [2]: 319 nM
- IC50 [3]: 247 nM
- IC50 [4]: 247 nM
- IC50 [5]: 137 nM

Continued by falling IC50 [1], values first:

- IC50 [1]: 3120 nM
- IC50 [2]: 4230 nM
- IC50 [3]: 8240 nM
- IC50 [4]: 2020 nM
- IC50 [5]: 5290 nM
Compound: CCC=C(/C(C)=C/c1ccc(OC)c(O)c1)c1cc(OC)c(OC)c(OC)c1

- IC50 [1]: 3120 nM
- IC50 [2]: 4510 nM
- IC50 [3]: 3970 nM
- IC50 [4]: 2460 nM
- IC50 [5]: 2930 nM
Compound: CCCC=C(/C(C)=C/c1ccc(OC)c(O)c1)c1cc(OC)c(OC)c(OC)c1

- IC50 [1]: 563 nM
- IC50 [2]: 789 nM
- IC50 [3]: 604 nM
- IC50 [4]: 637 nM
- IC50 [5]: 505 nM
Compound: CC=C(/C(C)=C/c1ccc(OC)c(O)c1)c1cc(OC)c(OC)c(OC)c1

- IC50 [1]: 495 nM
- IC50 [2]: 487 nM
- IC50 [3]: 965 nM
- IC50 [4]: 356 nM
- IC50 [5]: 839 nM
Compound: C=C(/C(C)=C/c1ccc(OC)cc1)c1cc(OC)c(OC)c(OC)c1

- IC50 [1]: 286 nM
- IC50 [2]: 457 nM
- IC50 [3]: 356 nM
- IC50 [4]: 269 nM
- IC50 [5]: 279 nM
Compound: C=C(/C(C)=C/c1ccc(OC)c(N)c1)c1cc(OC)c(OC)c(OC)c1

- IC50 [1]: 234 nM
- IC50 [2]: 560 nM
- IC50 [3]: 786 nM
- IC50 [4]: 137 nM
- IC50 [5]: 582 nM
Compound: C=C(/C=C/c1ccc(OC)c(N)c1)c1cc(OC)c(OC)c(OC)c1

- IC50 [1]: 60 nM
- IC50 [2]: 61 nM
- IC50 [3]: 89 nM
- IC50 [4]: 56 nM
- IC50 [5]: 64 nM
- IC50 [26]: 1010 nM
Compound: C=C(/C(C)=C/c1ccc(OC)c(O)c1)c1cc(OC)c(OC)c(OC)c1
- Activity [6]: 29.8%
- Activity [7]: 4.77%
- Activity [8]: Dose-dependent effect
- Activity [9]: 43%
- Activity [10]: 16%
- Activity [11]: Active
- Activity [12]: Active
- Activity [13]: 1.91%
- Activity [14]: 30%
- Activity [15]: 79.1%
- Activity [16]: 3.32%
- Activity [17]: 56.7%
- Activity [18]: 5.8%
- Activity [19]: 72%
- Activity [20]: 36.6%
- Activity [21]: 1.56%
- Activity [22]: Active
- Activity [23]: 1.77%
- Activity [24]: 62.7%
- Activity [25]: Dose-dependent effect
